Measurements reported in ChEMBL document CHEMBL1139167, “Synthesis and evaluation of diverse thio avarol derivatives as potential UVB photoprotective candidates” (Bioorg Med Chem Lett, 2007).
Active and inactive are the calls of the source. The rule behind the calls is not given here.

Tests used:
[1] = Toxicity assessed as inhibition of cell viability of UVB irradiated human HaCaT cells at 10 uM administered 2 hrs before irradiation by MTT assay; type: cell-based; details: read-out: Inhibition
How it was run: (§1)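 HaCaT cells in DMEM/10% FBS were pretreated with compounds in ethanol (final ≤0.1%) 2 h before a single 40–50 mJ/cm² UVB dose. Viability was read by MTT reduction to formazan 24 h after irradiation. Inhibition is expressed relative to maximal viability of drug-free samples, means ± SEM (n = 6).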

[2] = Toxicity assessed as inhibition of cell viability of UVB irradiated human HaCaT cells at 5 uM administered 2 hrs before irradiation by MTT assay; type: cell-based; details: read-out: Inhibition; how it was run: as §1
HaCaT [3] = test: Inhibition of TNFalpha production in UVB irradiated human HaCaT cells at 10 uM administered 2 hrs before irradiation by fluoroimmunoassay; type: functional
How it was run: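 Confluent HaCaT cells (seeded at 2 × 10^5 cells/mL in DMEM/10% FBS) received compounds in ethanol (final ≤0.1%) 2 h before 40–50 mJ/cm² UVB. […] IC50 with 95% CI came from at least four concentrations.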

HaCaT [4] = test: Inhibition of TNFalpha production in UVB irradiated human HaCaT cells administered 2 hrs before irradiation by fluoroimmunoassay; type: functional, cell-based; details: light or radiation study
How it was run: (§2)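 Confluent HaCaT cells (seeded at 2 × 10^5 cells/mL in DMEM/10% FBS) received compounds in ethanol (final ≤0.1%) 2 h before 40–50 mJ/cm² UVB.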

HaCaT [5] = test: Inhibition of TNFalpha production in UVB irradiated human HaCaT cells at 5 uM administered 2 hrs before irradiation by fluoroimmunoassay; type: functional; how it was run: as §2
HaCaT [6] = test: Inhibition of NF-kappaB activation in UVB irradiated human HaCaT cells at 10 uM administered 2 hrs before irradiation by EMSA
Neutrophil = test: Antioxidant activity assessed as inhibition of reactive oxygen species generation in TPA-stimulated human neutrophils

Structure (SMILES)	cytotoxicity at 2 h, 10 µM [1]	cytotoxicity at 2 h, 5 µM [2]	Inhibition (HaCaT [3])	IC50 (HaCaT [4])	Inhibition (HaCaT [5])	Activity (HaCaT [6])	Activity (Neutrophil)
CC1=CCC[C@H]2[C@](C)(Cc3cc(O)cc(SCCO)c3O)[C@@H](C)CC[C@]12C	22.5%	20.6%	–	–	–	–	–
COc1cc2ccc(=O)oc2c(O)c1O [FRAXETIN]	3.4%	0%	68.1%	2.8 µM	58.6%	–	–
CC1=CCC[C@H]2[C@](C)(Cc3cc(O)c(Sc4ccccc4)cc3O)[C@@H](C)CC[C@]12C	0%	0%	74.3%	4.2 µM	53.6%	Active	Dose-dependent effect
CC1=CCC[C@H]2[C@](C)(Cc3cc(O)c(SCCO)c(SCCO)c3O)[C@@H](C)CC[C@]12C	28.5%	18.1%	–	–	–	–	–
CC1=CCC[C@H]2[C@](C)(Cc3cc(O)c(Sc4ccc(C)cc4)c(Sc4ccc(C)cc4)c3O)[C@@H](C)CC[C@]12C	0%	0%	0%	–	0%	–	–
CC1=CCC[C@H]2[C@](C)(Cc3cc(O)c(SCCO)cc3O)[C@@H](C)CC[C@]12C	48.4%	21.4%	–	–	–	–	–
CC1=CCC[C@H]2[C@](C)(Cc3cc(O)cc(SCC(=O)O)c3O)[C@@H](C)CC[C@]12C	28.5%	18.3%	–	–	–	–	–
CC1=CCC[C@H]2[C@](C)(Cc3cc(O)c(Sc4ccccc4)c(Sc4ccccc4)c3O)[C@@H](C)CC[C@]12C	0%	0%	0%	–	0%	–	–
CC1=CCC[C@H]2[C@](C)(Cc3cc(O)cc(SCC(O)CO)c3O)[C@@H](C)CC[C@]12C (some centres undefined)	14%	13.6%	–	–	–	–	–
CC1=CCC[C@H]2[C@](C)(Cc3cc(O)cc(Sc4ccc(C)cc4)c3O)[C@@H](C)CC[C@]12C	0%	0%	0%	–	0%	–	–
CC1=CCC[C@H]2[C@](C)(Cc3cc(O)c(SCC(=O)O)cc3O)[C@@H](C)CC[C@]12C	13.3%	12.4%	–	–	–	–	–
CC1=CCC[C@H]2[C@](C)(Cc3cc(O)cc(Sc4ccccc4)c3O)[C@@H](C)CC[C@]12C	0%	0%	92.7%	3.7 µM	55.4%	Active	Dose-dependent effect
CC1=CCC[C@H]2[C@](C)(Cc3cc(O)c(Sc4ccc(C)cc4)cc3O)[C@@H](C)CC[C@]12C	0%	0%	0%	–	0%	–	–
CC1=CCC[C@H]2[C@](C)(Cc3cc(O)c(SCC(O)CO)cc3O)[C@@H](C)CC[C@]12C (some centres undefined)	18.6%	12.6%	–	–	–	–	–
